Here are results for 2 compounds from ChEMBL document CHEMBL3259675, “Novel N-substituted sophoridinol derivatives as anticancer agents” (Eur J Med Chem, 2014).

In general, IC50 refers to the concentration that inhibits the measured activity by half. The inhibition is how much of the control response was suppressed. As a reminder, the MRT is the average time that molecules of a dose stay in the body. The Tmax is the time at which the peak concentration occurs. One may read the Cmax as the maximum level reached in the sampled fluid or tissue. Broadly, the AUC is the area under the concentration-time curve, a measure of exposure. For orientation: half-life means the time in which the quantity being followed falls by half. For orientation: bioavailability means the share of a dose that reaches the circulation, judged against a reference dose that is usually intravenous. Lower therefore signals little systemic uptake.

Data set [1] can be described thus: Antiproliferative activity against human U87 cells assessed as growth inhibition after 48 hrs by MTT assay. The format is functional, cell-based, U-87MG ATCC. Conditions: U-87 MG. In a few lines: (§1)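 Cell lines from ATCC, grown in MEM-EBSS with 10% FBS and 1% penicillin-streptomycin at 37 °C, 5% CO2. Seeded at 4000 cells/well, left 24 h, then exposed to a concentration series for 48 h. Growth read by MTT. Percent inhibition was computed at each concentration and IC50 derived from it. Triplicate determinations, reported as mean SD.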
On the technique in general: Tetrazolium assays rely on reduction of a dye to a coloured formazan, in cell work by metabolically active cells.

Data set [2] deals with Mus musculus. Kind of data set: Toxicity in mouse assessed as body weight at 250 to 1000 mg/kg, ig. The format is organism-based. Further details: dose 250-1000 mg/kg, route intragastric. The following applies: in vivo, po.
Data set [3] concerns HepG2. Kind of data set: Cell cycle arrest in human HepG2 cells assessed as accumulation at G0/G1 phase at 2.5 ug/ml after 24 hrs by FACS flow cytometric analysis (reference value: 2 %). The class given is functional. Conditions: HepG2, 24 h. In a few lines:
(§2)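 HepG2 cells exposed to 0, 2.5, 5 or 10 µg/ml for 24 h, then harvested. Fixed in 70% ethanol and held at −20 °C. Cell-cycle distribution determined by flow cytometry, with untreated cells as control.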
(In general: Flow cytometry measures light scatter and fluorescence of single cells or particles in a stream.)

The subject of a further data set is NCI-H1299. The data set is described as follows: Antiproliferative activity against human NCI-H1299 cells assessed as growth inhibition after 48 hrs by MTT assay. The format is functional, cell-based. The following applies: NCI-H1299, 48 h. In a few lines: as §1
Data set [4] concerns HepG2. Kind of data set: Antiproliferative activity against human HepG2 cells assessed as growth inhibition at 10 ug/ml after 48 hrs by MTT assay. The format is functional. The following applies: HepG2, 48 h. In a few lines: as §1
In the next data set the test system is HCT-116. The data set is described as follows: Antiproliferative activity against human HCT116 cells assessed as growth inhibition after 48 hrs by MTT assay. The format is functional, cell-based. Conditions: HCT-116, 48 h. Put shortly:
as §1

The subject of data set [5] is HepG2. The data set is described as follows: Antiproliferative activity against human HepG2 cells assessed as growth inhibition after 48 hrs by MTT assay. The format is functional, cell-based. Conditions: HepG2, 48 h. In a few lines: as §1
In data set [6] the test system is HepG2. Kind of data set: Cell cycle arrest in human HepG2 cells assessed as accumulation at G0/G1 phase at 10 ug/ml after 24 hrs by FACS flow cytometric analysis (reference value: 2 %). Conditions: HepG2, 24 h. The format is functional. Put shortly:
as §2

Data set [7] relates to HepG2. The data set is described as follows: Cell cycle arrest in human HepG2 cells assessed as accumulation at G0/G1 phase at 5 ug/ml after 24 hrs by FACS flow cytometric analysis (reference value: 2 %). The format is functional. Conditions: HepG2, 24 h. In a few lines: as §2
Another data set relates to KB. The data set is described as follows: Antiproliferative activity against human KB cells assessed as growth inhibition after 48 hrs by MTT assay. The class given is functional, cell-based. Put shortly:
as §1

For data set [8], the system named is Mus musculus. Kind of data set: Toxicity in mouse at 250 to 1000 mg/kg, ig. The format is organism-based. Further details: dose 250-1000 mg/kg, route intragastric. Conditions: in vivo, po. In a few lines:
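Single-dose toxicity in mice: compound given intragastrically at 250, 500 or 1000 mg/kg, with deaths monitored.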

The test system of a further data set is MCF7. Kind of data set: Antiproliferative activity against human MCF7 cells assessed as growth inhibition after 48 hrs by MTT assay. The class given is functional, cell-based. The following applies: MCF7, 48 h. Put shortly: as §1
Data set [9] concerns HepG2. The data set is described as follows: Cell cycle arrest in human HepG2 cells assessed as accumulation at G0/G1 phase at 5 ug/ml after 24 hrs by FACS flow cytometric analysis (reference value: 4.1 %). The class given is functional. The following applies: HepG2, 24 h. In a few lines:
as §2

The nature of data set [10]: Mean residence time in Sprague-Dawley rat at 5 mg/kg, iv administered as single dose. The format is ADME, organism-based. On the set-up: dose 5 mg/kg, route intravenous. The following applies: in vivo. In a few lines:
(§3)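 Male rats, 3 per study, each given a single dose of 25 mg/kg orally (ig) or 5 mg/kg iv. PK parameters from non-compartmental analysis. Oral bioavailability calculated from the ig and iv data.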

A short description of data set [11]: Tmax in Sprague-Dawley rat at 5 mg/kg, iv administered as single dose. The class given is ADME, organism-based. Further details: dose 5 mg/kg, route intravenous. The following applies: in vivo. Put shortly:
as §3

The nature of data set [12]: Cmax in Sprague-Dawley rat at 5 mg/kg, iv administered as single dose. The class given is ADME, organism-based. Further details: dose 5 mg/kg, route intravenous. The following applies: in vivo. In a few lines:
as §3

The test system of data set [13] is HepG2. The data set is described as follows: Cell cycle arrest in human HepG2 cells assessed as accumulation at G0/G1 phase at 10 ug/ml after 24 hrs by FACS flow cytometric analysis (reference value: 4.1 %). The format is functional. Conditions: HepG2, 24 h. Put shortly: as §2
Data set [14] can be described thus: AUC (0 to time) in Sprague-Dawley rat at 25 mg/kg, ig administered as single dose. The class given is ADME, organism-based. Further details: dose 25 mg/kg, route intragastric. Conditions: plasma, po. In a few lines: (§4)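 Single dose given to three male rats per study, by oral gavage or intravenous injection. AUC was derived by non-compartmental analysis, n = 3.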

Data set [15] can be described thus: Half life in Sprague-Dawley rat at 5 mg/kg, iv administered as single dose. The format is ADME, organism-based. On the set-up: dose 5 mg/kg, route intravenous. The following applies: in vivo. Put shortly:
as §3

In data set [16] the test system is HepG2. The data set is described as follows: Cell cycle arrest in human HepG2 cells assessed as accumulation at G0/G1 phase at 2.5 ug/ml after 24 hrs by FACS flow cytometric analysis (reference value: 4.1 %). The format is functional. Conditions: HepG2, 24 h. In a few lines:
as §2

A short description of data set [17]: Half life in Sprague-Dawley rat at 25 mg/kg, ig administered as single dose. The class given is ADME, organism-based. On the set-up: dose 25 mg/kg, route intragastric. Conditions: in vivo, po. In a few lines: as §3
Data set [18] in a line: Tmax in Sprague-Dawley rat at 25 mg/kg, ig administered as single dose. The class given is ADME, organism-based. On the set-up: dose 25 mg/kg, route intragastric. The following applies: in vivo, po. In a few lines: as §3
A short description of data set [19]: AUC (0 to time) in Sprague-Dawley rat at 5 mg/kg, iv administered as single dose. The format is ADME, organism-based. On the set-up: dose 5 mg/kg, route intravenous. The following applies: plasma. Put shortly: as §4
Data set [20] can be described thus: Cmax in Sprague-Dawley rat at 25 mg/kg, ig administered as single dose. The class given is ADME, organism-based. On the set-up: dose 25 mg/kg, route intragastric. The following applies: in vivo, po. In a few lines:
as §3

Data set [21] in a line: Oral bioavailability in Sprague-Dawley rat at 25 mg/kg administered as single dose. The class given is ADME, organism-based. The following applies: in vivo. Put shortly: as §3
Data set [22] in a line: Mean residence time in Sprague-Dawley rat at 25 mg/kg, ig administered as single dose. On the set-up: dose 25 mg/kg, route intragastric. The following applies: in vivo, po. The format is ADME, organism-based. In a few lines:
as §3

Molecules are shown by their SMILES.

Regarding `COC(=O)CCC[C@@H]1[C@H]2CCCN3CCC[C@H](CN1Cc1ccc(Cl)cc1)[C@@H]23`, the IC50 in [1] is 12.6 µM; in the data set with NCI-H1299, 4.06 µM; with HCT-116 it was 4.59 µM; in the data set on HepG2 [5], 4.05 µM; in the data set with KB it was 6.11 µM; in the data set on MCF7 it was 20 µM. Moreover, the Activity result in the data set with Mus musculus [2] and in the data set with Mus musculus [8] was “Non-toxic” each time. For the same compound, in the data set on HepG2 [3], the inhibition at 2.5 µg/mL came to 6.3%. Besides, the inhibition at 10 µg/mL in the data set on HepG2 [4] amounted to 97.6%; with HepG2 [6] it was 8.5%. Moreover, the inhibition at 5 µg/mL with HepG2 [7] was determined as 11.8%.

On to `OCCCC[C@@H]1[C@H]2CCCN3CCC[C@H](CN1Cc1ccc(Cl)cc1)[C@@H]23`, for which the IC50 amounted to 4.52 µM in data set [1]; 5.55 µM with NCI-H1299; 10.6 µM in the data set on HCT-116; 9.37 µM in the data set with HepG2 [5]; 19.7 µM in the data set with KB; 5.73 µM in the data set with MCF7. In the data set on HepG2 [9], the inhibition at 5 µg/mL came out at 3.3%. The MRT in [10] amounted to 2.39 h; in [22], 3.28 h. The Activity result in the data set on Mus musculus [2] and in the data set on Mus musculus [8] was “Non-toxic” each time. Further, the values for the time of peak concentration (Tmax) in [11] and in data set [18] were 15 min and 39.6 min, respectively. The Cmax in [12] stood at 3.43 µM; in data set [20], 5.25 µM. The inhibition at 10 µg/mL was found to be 87.7% in the data set on HepG2 [4] and 3.3% in the data set with HepG2 [13]. Also, the AUC in [14] was found to be 18.6 µM·h; in data set [19], 20.5 µM·h. For the same compound, the results for the half-life in data set [15] and in data set [17] were 268 min and 232 min, respectively. The inhibition at 2.5 µg/mL in the data set on HepG2 [16] was found to be 4.1%. Besides, the bioavailability in data set [21] was determined as 18%.
